From ChEMBL document CHEMBL4028872, “Structure-Activity Relationship, Pharmacological Characterization, and Molecular Modeling of Noncompetitive Inhibitors of the Betaine/γ-Aminobutyric Acid Transporter 1 (BGT1)” (J Med Chem, 2017)
Each block holds one compound with its values, some of them ahead of it. Activity calls are given as the source filed them. The calls are words filed in the database; no cut-off is given here.

Legend:
[1] = molecular target: D(1A) dopamine receptor (Homo sapiens) (UniProt P21728); assay: Displacement of [3H]SCH23390 from human Dopamine receptor D1 receptor expressed in HEKT cell membranes at 10 uM after 90 mins by scintillation counting method
[2] = molecular target: Sodium- and chloride-dependent betaine transporter (Homo sapiens, UniProt P48065, F324C); assay: Inhibition of human BGT1 F324C mutant expressed in tsA201 cells assessed as reduction in [3H]GABA uptake after 3 mins by scintillation counting method; format: cell-based
Summary of the method: (§1)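 Site-directed mutant transporters transiently transfected (PolyFect) into tsA201 cells, plated and used about 24 h later. Cells were washed with HBSS containing 20 mM HEPES, 1 mM CaCl2 and 1 mM MgCl2, pH 7.4. IC50 was taken from variable-slope sigmoidal fits. Triplicates, at least three independent experiments.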

[3] = molecular target: Sodium- and chloride-dependent GABA transporter 1 (Mus musculus, UniProt P31648); assay: Inhibition of mouse GAT1 expressed in HEK293 cells assessed as reduction in [3H]GABA uptake after 3 mins by scintillation counting method; format: cell-based
Summary of the method: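 HEK293 lines stably expressing a single mouse GAT subtype, kept under blasticidin-S (5 µg/mL) selection. Cells were assayed about 24 h after plating with 30 nM [3H]GABA plus varying compound concentrations for 3 min at 37 °C in HBSS buffered with 20 mM HEPES (1 mM CaCl2, 1 mM MgCl2, pH 7.4). Cells were washed ice-cold and radioactivity counted. IC50 came from sigmoidal variable-slope fits.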

[4] = molecular target: Sodium- and chloride-dependent betaine transporter (Homo sapiens, UniProt P48065, F295Y); assay: Inhibition of human BGT1 F295Y mutant expressed in tsA201 cells assessed as reduction in [3H]GABA uptake after 3 mins by scintillation counting method; format: cell-based; summary of the method: as §1
[5] = molecular target: 5-hydroxytryptamine receptor 1D (Homo sapiens) (UniProt P28221); assay: Displacement of [3H]GR125743 from human 5-HT1D receptor expressed in HEKT cell membranes at 10 uM after 90 mins by scintillation counting method
[6] = molecular target: Sodium- and chloride-dependent betaine transporter (Homo sapiens, UniProt P48065, Q346Y); assay: Inhibition of human BGT1 Q346Y mutant expressed in tsA201 cells assessed as reduction in [3H]GABA uptake after 3 mins by scintillation counting method; format: cell-based; summary of the method: as §1
[7] = molecular target: Sodium- and chloride-dependent betaine transporter (Homo sapiens, UniProt P48065); assay: Inhibition of human BGT1/human GAT3 chimera D expresses in tsA201 cells assessed as reduction in [3H]GABA uptake after 3 mins by scintillation counting method; format: cell-based
Summary of the method: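 BGT1/GAT3 chimeric constructs transiently expressed in tsA201 cells. After about 24 h, cells were washed in HEPES-buffered HBSS (1 mM CaCl2, 1 mM MgCl2, pH 7.4). IC50 came from variable-slope sigmoidal regression. Triplicates, at least two independent experiments.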

[8] = molecular target: Histamine H1 receptor (Homo sapiens) (UniProt P35367); assay: Displacement of [3H]pyrilamine from human histamine H1 receptor expressed in HEK cell membranes at 10 uM after 90 mins by scintillation counting method
[9] = molecular target: Sodium- and chloride-dependent betaine transporter (Homo sapiens, UniProt P48065, S353A); assay: Inhibition of human BGT1 S353A mutant expressed in tsA201 cells assessed as reduction in [3H]GABA uptake after 3 mins by scintillation counting method; format: cell-based; summary of the method: as §1
[10] = molecular target: Sodium- and chloride-dependent betaine transporter (Homo sapiens, UniProt P48065, Q378P); assay: Inhibition of human BGT1 Q378P mutant expressed in tsA201 cells assessed as reduction in [3H]GABA uptake after 3 mins by scintillation counting method; format: cell-based; summary of the method: as §1
[11] = molecular target: Sodium- and chloride-dependent betaine transporter (Homo sapiens, UniProt P48065, K310N); assay: Inhibition of human BGT1 K310N mutant expressed in tsA201 cells assessed as reduction in [3H]GABA uptake after 3 mins by scintillation counting method; format: cell-based; summary of the method: as §1
[12] = molecular target: T1, GABA transporter 3 (Mus musculus, UniProt P31649); assay: Inhibition of mouse GAT2 expressed in HEK293 cells assessed as reduction in [3H]GABA uptake after 3 mins by scintillation counting method; format: cell-based
T1 sequence (P31649 whole entry): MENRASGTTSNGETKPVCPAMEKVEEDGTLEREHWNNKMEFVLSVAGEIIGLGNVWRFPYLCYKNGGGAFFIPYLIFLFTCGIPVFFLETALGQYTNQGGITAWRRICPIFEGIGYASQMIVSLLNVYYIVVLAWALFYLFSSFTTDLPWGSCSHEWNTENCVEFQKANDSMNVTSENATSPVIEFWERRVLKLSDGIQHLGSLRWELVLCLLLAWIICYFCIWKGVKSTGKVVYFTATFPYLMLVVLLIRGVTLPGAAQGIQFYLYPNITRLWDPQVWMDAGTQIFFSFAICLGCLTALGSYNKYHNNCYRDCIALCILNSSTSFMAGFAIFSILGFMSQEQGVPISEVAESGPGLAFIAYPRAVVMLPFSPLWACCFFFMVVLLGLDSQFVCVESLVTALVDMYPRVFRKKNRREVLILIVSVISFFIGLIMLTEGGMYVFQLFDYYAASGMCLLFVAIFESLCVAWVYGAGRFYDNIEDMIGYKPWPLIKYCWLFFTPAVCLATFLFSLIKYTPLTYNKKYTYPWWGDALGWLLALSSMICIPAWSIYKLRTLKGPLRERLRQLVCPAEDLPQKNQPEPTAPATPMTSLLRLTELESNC
Summary of the method: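 HEK293 cells stably expressing mouse GAT2 were kept under blasticidin-S (5 µg/mL) selection. Ice-cold washes preceded scintillation counting. IC50 came from a variable-slope sigmoidal fit.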

[13] = molecular target: Sodium- and chloride-dependent betaine transporter (Homo sapiens, UniProt P48065, H312N); assay: Inhibition of human BGT1 H312N mutant expressed in tsA201 cells assessed as reduction in [3H]GABA uptake after 3 mins by scintillation counting method; format: cell-based; summary of the method: as §1
[14] = molecular target: Sodium- and chloride-dependent betaine transporter (Homo sapiens, UniProt P48065, I386M); assay: Inhibition of human BGT1 I386M mutant expressed in tsA201 cells assessed as reduction in [3H]GABA uptake after 3 mins by scintillation counting method; format: cell-based; summary of the method: as §1
[15] = molecular target: Sodium- and chloride-dependent betaine transporter (Homo sapiens, UniProt P48065, V336A); assay: Inhibition of human BGT1 V336A mutant expressed in tsA201 cells assessed as reduction in [3H]GABA uptake after 3 mins by scintillation counting method; format: cell-based; summary of the method: as §1
[16] = molecular target: Sodium- and chloride-dependent betaine transporter (Homo sapiens, UniProt P48065, K317R); assay: Inhibition of human BGT1 K317R mutant expressed in tsA201 cells assessed as reduction in [3H]GABA uptake after 3 mins by scintillation counting method; format: cell-based; summary of the method: as §1
[17] = molecular target: Sodium- and chloride-dependent betaine transporter (Homo sapiens, UniProt P48065, A321M); assay: Inhibition of human BGT1 A321M mutant expressed in tsA201 cells assessed as reduction in [3H]GABA uptake after 3 mins by scintillation counting method; format: cell-based; summary of the method: as §1
[18] = organism: Homo sapiens; assay: Binding affinity to sigma receptor (unknown origin)

Sequence of D(1A) dopamine receptor (Homo sapiens) (P21728 whole entry): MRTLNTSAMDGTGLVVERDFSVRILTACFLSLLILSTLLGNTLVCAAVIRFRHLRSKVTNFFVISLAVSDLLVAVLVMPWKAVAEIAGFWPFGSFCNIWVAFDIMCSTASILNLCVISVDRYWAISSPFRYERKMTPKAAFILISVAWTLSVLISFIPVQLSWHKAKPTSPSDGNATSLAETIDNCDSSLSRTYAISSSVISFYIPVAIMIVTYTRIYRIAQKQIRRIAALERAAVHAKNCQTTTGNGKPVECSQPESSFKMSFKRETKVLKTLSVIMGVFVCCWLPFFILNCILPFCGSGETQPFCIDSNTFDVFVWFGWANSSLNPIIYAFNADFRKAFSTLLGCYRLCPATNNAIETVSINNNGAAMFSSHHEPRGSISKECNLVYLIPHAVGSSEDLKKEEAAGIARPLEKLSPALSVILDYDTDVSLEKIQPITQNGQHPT
Sequence of Sodium- and chloride-dependent betaine transporter (Homo sapiens, UniProt P48065, V336A) (P48065 whole entry V336A): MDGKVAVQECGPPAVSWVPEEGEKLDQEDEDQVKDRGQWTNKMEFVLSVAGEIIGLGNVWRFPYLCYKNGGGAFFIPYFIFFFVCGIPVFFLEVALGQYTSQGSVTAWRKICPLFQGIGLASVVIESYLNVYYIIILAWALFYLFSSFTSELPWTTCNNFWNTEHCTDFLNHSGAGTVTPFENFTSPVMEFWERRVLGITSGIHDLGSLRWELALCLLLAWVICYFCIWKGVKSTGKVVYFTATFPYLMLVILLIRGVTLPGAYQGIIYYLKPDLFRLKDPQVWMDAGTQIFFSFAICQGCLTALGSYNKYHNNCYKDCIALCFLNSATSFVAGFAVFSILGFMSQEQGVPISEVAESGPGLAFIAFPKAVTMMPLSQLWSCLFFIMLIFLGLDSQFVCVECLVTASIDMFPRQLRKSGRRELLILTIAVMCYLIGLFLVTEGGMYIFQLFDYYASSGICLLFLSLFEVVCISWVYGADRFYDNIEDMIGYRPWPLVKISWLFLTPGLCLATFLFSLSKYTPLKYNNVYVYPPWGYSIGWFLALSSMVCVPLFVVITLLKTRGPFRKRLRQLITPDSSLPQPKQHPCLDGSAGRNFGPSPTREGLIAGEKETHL
Sequence of Sodium- and chloride-dependent betaine transporter (Homo sapiens, UniProt P48065, F295Y) (P48065 whole entry F295Y): as the sequence (P48065 whole entry V336A) above, with F295Y, A336V counted along it
Sequence of Sodium- and chloride-dependent betaine transporter (Homo sapiens, UniProt P48065) (P48065 whole entry, looked up): as the sequence (P48065 whole entry V336A) above, with A336V counted along it
Sequence of Sodium- and chloride-dependent betaine transporter (Homo sapiens, UniProt P48065, F324C) (P48065 whole entry F324C): as the sequence (P48065 whole entry V336A) above, with F324C, A336V counted along it
Sequence of Sodium- and chloride-dependent betaine transporter (Homo sapiens, UniProt P48065, I386M) (P48065 whole entry I386M): as the sequence (P48065 whole entry V336A) above, with A336V, I386M counted along it
Sequence of Histamine H1 receptor (Homo sapiens) (P35367 whole entry): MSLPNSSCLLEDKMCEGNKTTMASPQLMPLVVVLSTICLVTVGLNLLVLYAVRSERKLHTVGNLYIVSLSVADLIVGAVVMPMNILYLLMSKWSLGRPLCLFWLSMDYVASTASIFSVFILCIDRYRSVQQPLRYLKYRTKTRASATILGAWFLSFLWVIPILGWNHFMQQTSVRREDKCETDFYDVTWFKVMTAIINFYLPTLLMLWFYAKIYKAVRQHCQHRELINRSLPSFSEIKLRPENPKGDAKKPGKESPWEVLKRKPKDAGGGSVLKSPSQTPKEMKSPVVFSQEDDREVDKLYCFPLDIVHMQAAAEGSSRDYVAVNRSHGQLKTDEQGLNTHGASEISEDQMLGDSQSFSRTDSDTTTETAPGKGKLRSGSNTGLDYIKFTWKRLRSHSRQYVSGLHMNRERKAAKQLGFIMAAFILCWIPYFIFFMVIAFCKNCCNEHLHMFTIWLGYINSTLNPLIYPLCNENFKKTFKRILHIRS
Sequence of Sodium- and chloride-dependent betaine transporter (Homo sapiens, UniProt P48065, S353A) (P48065 whole entry S353A): as the sequence (P48065 whole entry V336A) above, with A336V, S353A counted along it
Sequence of Sodium- and chloride-dependent betaine transporter (Homo sapiens, UniProt P48065, K310N) (P48065 whole entry K310N): as the sequence (P48065 whole entry V336A) above, with K310N, A336V counted along it
Sequence of Sodium- and chloride-dependent betaine transporter (Homo sapiens, UniProt P48065, K317R) (P48065 whole entry K317R): as the sequence (P48065 whole entry V336A) above, with K317R, A336V counted along it
Sequence of Sodium- and chloride-dependent betaine transporter (Homo sapiens, UniProt P48065, A321M) (P48065 whole entry A321M): as the sequence (P48065 whole entry V336A) above, with A321M, A336V counted along it
Sequence of Sodium- and chloride-dependent betaine transporter (Homo sapiens, UniProt P48065, H312N) (P48065 whole entry H312N): as the sequence (P48065 whole entry V336A) above, with H312N, A336V counted along it
Sequence of 5-hydroxytryptamine receptor 1D (Homo sapiens) (P28221 whole entry): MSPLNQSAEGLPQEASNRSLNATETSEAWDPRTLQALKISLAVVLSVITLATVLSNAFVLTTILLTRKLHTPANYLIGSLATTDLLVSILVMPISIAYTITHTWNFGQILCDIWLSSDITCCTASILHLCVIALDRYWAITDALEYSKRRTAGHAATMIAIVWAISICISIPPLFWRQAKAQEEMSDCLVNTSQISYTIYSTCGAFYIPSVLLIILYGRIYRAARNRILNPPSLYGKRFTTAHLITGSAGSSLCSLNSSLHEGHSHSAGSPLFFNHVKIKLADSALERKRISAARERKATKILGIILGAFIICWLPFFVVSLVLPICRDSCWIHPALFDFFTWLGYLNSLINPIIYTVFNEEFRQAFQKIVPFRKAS
Sequence of Sodium- and chloride-dependent betaine transporter (Homo sapiens, UniProt P48065, Q346Y) (P48065 whole entry Q346Y): as the sequence (P48065 whole entry V336A) above, with A336V, Q346Y counted along it
Sequence of Sodium- and chloride-dependent betaine transporter (Homo sapiens, UniProt P48065, Q378P) (P48065 whole entry Q378P): as the sequence (P48065 whole entry V336A) above, with A336V, Q378P counted along it

- inhibition [1]: Active
- IC50 [2]: 6 µM
- IC50 [3]: > 200 µM
- IC50 ([4]; read-out: IC50): 5 µM
- IC50 ([4]; read-out: pIC50 (converted)): 4.07 µM
- inhibition [5]: Active
- IC50 [6]: 14 µM
- IC50 [7]: 2 µM
- pIC50 [7]: 5.79
- inhibition [8]: Active
- IC50 [9]: 17 µM
- IC50 [10]: 14 µM
- IC50 [11]: 10 µM
- IC50 [12]: > 200 µM
- IC50 [13]: 8 µM
- IC50 [14]: 7 µM
- IC50 ([15]; read-out: IC50): 2 µM
- IC50 ([15]; read-out: pIC50 (converted)): 1.66 µM
- IC50 [16]: 13 µM
- IC50 [17]: 5 µM
Structure (SMILES): O=C(NC1CCN(Cc2ccccc2)CC1)c1ccc(Cl)cc1Cl

Structure (SMILES): O=C(NC1CCN(Cc2ccccc2)CC1)c1ccc(Cl)nc1Cl
- inhibition [1]: inactive
- IC50 [3]: > 400 µM
- Activity [18]: Active
- IC50 [12]: > 400 µM
